This passage reports inhibition results from ChEMBL document CHEMBL4316620, “Dihydropyrrolones as bacterial quorum sensing inhibitors” (Bioorg Med Chem Lett, 2019).

Assay [1] deals with Pseudomonas aeruginosa. Kind of assay: Toxicity in Pseudomonas aeruginosa MH602 PlasB::gfp assessed as inhibition of bacterial growth at 250 uM incubated for 15 hrs by spectrophotometry. Type of assay: organism-based. As to conditions: MH602, 15 h, read-out: GI.
The subject of assay [2] is Pseudomonas aeruginosa. Put plainly: Toxicity in Pseudomonas aeruginosa MH602 PlasB::gfp assessed as inhibition of bacterial growth at 125 uM incubated for 15 hrs by spectrophotometry. Type of assay: organism-based. As to conditions: MH602, 15 h, read-out: GI.
Assay [3] is described as follows: Inhibition of quorum sensing system in Pseudomonas aeruginosa MH602 PlasB::gfp at 31.25 uM incubated for 15 hrs by GFP reporter gene assay. The procedure, abridged: (§1)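 Reporter strain P. aeruginosa PlasB::gfp (PAMH602) makes its own AHL; lasB promoter drives GFP-ASV. Cultures incubated with compound over 250–31.25 µM at 37 °C for 15 h, then GFP fluorescence read at 535 nm. QSI expressed as % relative to untreated PAMH602 negative control. Furanone positive control.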

A short description of assay [4]: Inhibition of quorum sensing system in Pseudomonas aeruginosa MH602 PlasB::gfp at 250 uM incubated for 15 hrs by GFP reporter gene assay. In outline: as §1
In general terms: Reporter assays use an easily measured gene product as a stand-in for the process of interest.

Assay [5] can be described thus: Inhibition of quorum sensing system in Pseudomonas aeruginosa MH602 PlasB::gfp at 62.5 uM incubated for 15 hrs by GFP reporter gene assay. In outline:
as §1

Assay [6] relates to Pseudomonas aeruginosa. Put plainly: Toxicity in Pseudomonas aeruginosa MH602 PlasB::gfp assessed as inhibition of bacterial growth at 31.25 uM incubated for 15 hrs by spectrophotometry. Type of assay: organism-based. Particulars: MH602, 15 h, read-out: GI.
The nature of assay [7]: Inhibition of quorum sensing system in Pseudomonas aeruginosa MH602 PlasB::gfp at 125 uM incubated for 15 hrs by GFP reporter gene assay. In outline: as §1
Assay [8] concerns Pseudomonas aeruginosa. Kind of assay: Inhibition of biofilm formation in Pseudomonas aeruginosa PAO1 at 250 uM incubated for 6 hrs by crystal violet staining based method. As to conditions: PAO1, 6 h. Type of assay: functional. In outline: (§2)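 P. aeruginosa PA01 biofilm. Cultures grown with or without test compound for 6 h. Biofilm biomass quantified by crystal violet staining (OD550). % inhibition calculated relative to DMSO control.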

In assay [9] the test system is Pseudomonas aeruginosa. Kind of assay: Toxicity in Pseudomonas aeruginosa MH602 PlasB::gfp assessed as inhibition of bacterial growth at 62.5 uM incubated for 15 hrs by spectrophotometry. Type of assay: organism-based. Particulars: MH602, 15 h, read-out: GI.
In assay [10] the test system is Pseudomonas aeruginosa. Put plainly: Inhibition of biofilm formation in Pseudomonas aeruginosa PAO1 at 62.5 uM incubated for 6 hrs by crystal violet staining based method. Type of assay: functional. Particulars: PAO1, 6 h. In outline:
as §2

Turning to `C=C1NC(=O)C=C1c1ccc(Br)cc1`, the inhibition at 250 µM in the assay on Pseudomonas aeruginosa [1] is 15 to 30%; in the assay with Pseudomonas aeruginosa [8], 62.5%. Also, the inhibition at 125 µM in the assay on Pseudomonas aeruginosa [2] is at most 15%. For the same compound, the inhibition came out at 63.1% in [3], 82.3% in [4], 66.9% in [5] and 75.2% in assay [7]. In addition, the inhibition at 31.25 µM in the assay with Pseudomonas aeruginosa [6] is at most 15%. Also, the inhibition at 62.5 µM with Pseudomonas aeruginosa [9] is at most 15%.
Regarding `C=C1C(c2ccc(Br)cc2)=CC(=O)N1c1ccc(Cl)cc1`, the inhibition at 250 µM in the assay on Pseudomonas aeruginosa [1] was at most 15%; in the assay with Pseudomonas aeruginosa [8] it was 43.8%. Moreover, the inhibition at 125 µM with Pseudomonas aeruginosa [2] was at most 15%. In addition, the inhibition in [3] was found to be 7.39%; in assay [4], 52.4%; in [5], 44.9%; in assay [7], 50.3%. Further, the inhibition at 31.25 µM in the assay with Pseudomonas aeruginosa [6] is at most 15%. Also, the inhibition at 62.5 µM with Pseudomonas aeruginosa [9] was at most 15%.
On to `C=C1NC(=O)C=C1c1cccc(C(F)(F)F)c1`, for which the inhibition at 250 µM in the assay with Pseudomonas aeruginosa [1] was at most 15%; with Pseudomonas aeruginosa [8], 50.3%. Besides, in the assay with Pseudomonas aeruginosa [2], the inhibition at 125 µM is at most 15%. The inhibition in assay [3] was found to be 35.4%; in assay [4] it was 74.4%; in assay [5], 57.1%; in assay [7] it was 67.9%. In the assay on Pseudomonas aeruginosa [6], the inhibition at 31.25 µM was at most 15%. Further, in the assay on Pseudomonas aeruginosa [9], the inhibition at 62.5 µM was at most 15%.
For `C=C1NC(=O)C=C1c1ccccc1`, the inhibition at 250 µM was at most 15% with Pseudomonas aeruginosa [1] and 47.6% with Pseudomonas aeruginosa [8]. Further, the inhibition at 125 µM in the assay on Pseudomonas aeruginosa [2] is at most 15%. Further, the inhibition was 19.6% in assay [3], 71.5% in assay [4], 31.6% in assay [5] and 59% in [7]. Besides, the inhibition at 31.25 µM with Pseudomonas aeruginosa [6] is at most 15%. Moreover, the inhibition at 62.5 µM in the assay on Pseudomonas aeruginosa [9] is at most 15%.
On to `C=C1NC(=O)C=C1c1ccc(F)cc1`, for which the inhibition at 250 µM in the assay on Pseudomonas aeruginosa [1] is 15 to 30%; in the assay on Pseudomonas aeruginosa [8], 46.1%. The inhibition at 125 µM with Pseudomonas aeruginosa [2] was at most 15%. Also, the inhibition is 33.3% in [3], 82.4% in assay [4], 60.2% in assay [5] and 76.3% in assay [7]. In addition, the inhibition at 31.25 µM in the assay on Pseudomonas aeruginosa [6] is at most 15%. Further, the inhibition at 62.5 µM in the assay on Pseudomonas aeruginosa [9] is at most 15%.
`C=C1C(c2ccc(Br)cc2)=CC(=O)N1c1ccsc1`: the values for the inhibition at 250 µM in the assay on Pseudomonas aeruginosa [1] and in the assay on Pseudomonas aeruginosa [8] were over 30% and 87.4%, respectively. For the same compound, in the assay on Pseudomonas aeruginosa [2], the inhibition at 125 µM is 15 to 30%. In addition, the inhibition in assay [3] was 49.9%; in assay [4] it was 86%; in [5], 59.9%; in assay [7], 75%. Further, the inhibition at 31.25 µM in the assay on Pseudomonas aeruginosa [6] was at most 15%. Moreover, the inhibition at 62.5 µM was at most 15% in the assay on Pseudomonas aeruginosa [9] and 47% in the assay on Pseudomonas aeruginosa [10].
Turning to `O=C1C=C(c2ccc(Cl)cc2)CN1`, the figures for the inhibition at 250 µM in the assay with Pseudomonas aeruginosa [1] and in the assay with Pseudomonas aeruginosa [8] were at most 15% and 9.6%, respectively. The inhibition at 125 µM with Pseudomonas aeruginosa [2] is at most 15%. The inhibition in assay [3] came out at 22.6%; in assay [4] it was 61.5%; in assay [5], 26.4%; in assay [7] it was 42.7%. In addition, in the assay with Pseudomonas aeruginosa [6], the inhibition at 31.25 µM was at most 15%. The inhibition at 62.5 µM with Pseudomonas aeruginosa [9] is at most 15%.
In the case of `C=C1C(c2ccccc2F)=CC(=O)N1c1ccccc1`, the inhibition at 250 µM in the assay with Pseudomonas aeruginosa [1] is at most 15%; in the assay with Pseudomonas aeruginosa [8], 38.2%. Also, the inhibition at 125 µM in the assay with Pseudomonas aeruginosa [2] is at most 15%. In addition, the inhibition in assay [3] turned out to be 46.4%; in [4], 63.7%; in assay [5], 56.9%; in assay [7], 60.9%. For the same compound, the inhibition at 31.25 µM with Pseudomonas aeruginosa [6] is at most 15%. The inhibition at 62.5 µM with Pseudomonas aeruginosa [9] was at most 15%.
For `C=C1C(c2ccc(Br)cc2)=CC(=O)N1c1ccccc1`, the inhibition at 250 µM was 15 to 30% in the assay on Pseudomonas aeruginosa [1] and 35.2% with Pseudomonas aeruginosa [8]. Further, in the assay with Pseudomonas aeruginosa [2], the inhibition at 125 µM was at most 15%. In addition, the inhibition turned out to be 22% in assay [3], 78.6% in [4], 39.2% in assay [5] and 62% in assay [7]. Besides, the inhibition at 31.25 µM with Pseudomonas aeruginosa [6] was at most 15%. Besides, the inhibition at 62.5 µM in the assay on Pseudomonas aeruginosa [9] was at most 15%.
As for `C=C1NC(=O)C=C1c1cccc(Cl)c1`, the inhibition at 250 µM with Pseudomonas aeruginosa [1] was at most 15%; in the assay on Pseudomonas aeruginosa [8], 47.3%. In addition, the inhibition at 125 µM with Pseudomonas aeruginosa [2] is at most 15%. In addition, the inhibition in assay [3] came out at 26.3%; in assay [4], 73.3%; in [5], 54.7%; in [7] it was 69.4%. In addition, the inhibition at 31.25 µM with Pseudomonas aeruginosa [6] is at most 15%. Further, the inhibition at 62.5 µM in the assay with Pseudomonas aeruginosa [9] is at most 15%.
